Each structure is given as a SMILES string. pIC50: −log10 of the molar value.

The results in this text go back to ChEMBL document CHEMBL4052589, “Discovery of Imidazo[1,2-a]pyridine Ethers and Squaramides as Selective and Potent Inhibitors of Mycobacterial Adenosine Triphosphate (ATP) Synthesis” (J Med Chem, 2017).

The test concerns Mycobacterium tuberculosis. Briefly: Induction of membrane damage in Mycobacterium bovis BCG after 60 mins by DiOC2 probe-based fluorescence assay. Format: functional. The note with it: variant bovis BCG, 1 h. In a few lines: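 Cell-based assay. Mid-log phase BCG culture was pre-loaded with DiOC2 before compound exposure. Fluorescence was read as the red-shifted emission at 600 nm, which tracks membrane potential. CCCP served as the positive control, and IC50 was derived.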

By pIC50 is commonly meant −log10 of the IC50, conventionally taken in molar units. Lower therefore signals a high IC50. In turn, `c1ccc(OCCCOc2c(-c3ccccc3)nc3ccccn23)cc1` showed a pIC50 of less than 4.00. Then `O=c1c(NCc2cnccn2)c(-c2ccc(N3CCOCC3)cc2)c1=O`, with less than 4.00. Molecule `O=c1c(NCc2ccccn2)c(-c2ccc(N3CCOCC3)cc2)c1=O` showed a pIC50 of less than 4.00.

Take `Cc1ccc2nc(-c3ccc(F)cc3)c(OCCCNc3ccc(F)c(C)c3)n2c1`: the pIC50 was less than 4.00.

`Cc1ccc2nc(-c3ccccc3)c(OCCCOc3ccccc3)n2c1`: the pIC50 is less than 4.00. In the case of `Cc1ccc2nc(-c3ccc(F)cc3)c(OCCCNc3ccc(F)c(C)n3)n2c1`, the pIC50 was less than 4.00.
